Assay results as given in publication PMC4338372 (FEBS Open Bio, 2015).

B1: ELMO532–707: C-terminal domain of ELMO1 without the polyproline motif (protein)
chain: PILELKEKIQPEILELIKQQRLNRLVEGTCFRKLNARRRQDKFWYCRLSPNHKVLHYGDLEESPQGEVPHDSLQDKLPVADIKAVVTGKDCPHMKEKGALKQNKEVLELAFSILYDSNCQLNFIAPDKHEYCIWTDGLNALLGKDMMSDLTRNDLDTLLSMEIKLRLLDLENIQIP
modifications: left off: 6His (TEV cleavable), end not stated, kept
B2: ELMO532–727: C-terminal domain of ELMO1 with the polyproline motif (protein)
chain: PILELKEKIQPEILELIKQQRLNRLVEGTCFRKLNARRRQDKFWYCRLSPNHKVLHYGDLEESPQGEVPHDSLQDKLPVADIKAVVTGKDCPHMKEKGALKQNKEVLELAFSILYDSNCQLNFIAPDKHEYCIWTDGLNALLGKDMMSDLTRNDLDTLLSMEIKLRLLDLENIQIPDAPPPIPKEPSNYDFVYDCN
modifications: left off: 6His (TEV cleavable), end not stated, kept
B3: ELMO1–727: wild type (murine) ELMO1 protein (protein)
chain: MPPPSDIVKVAIEWPGAYPKLMEIDQKKPLSAIIKEVCDGWSLANHEYFALQHADSSNFYITEKNRNEIKNGTILRLTTSPAQNAQQLHERIQSSSMDAKLEALKDLASLSRDVTFAQEFINLDGISLLTQMVESGTERYQKLQKIMKPCFGDMLSFTLTAFVELMDHGIVSWDTFSVAFIKKIASFVNKSAIDISILQRSLAILESMVLNSHDLYQKVAQEITIGQLIPHLQGTDQEIQTYTIAVINALFLKAPDERRQEMANILAQKQLRYIILTHVIRAQRAINNEMAHQLYVLQVLTFNLLEDRMMTKMDPQDQAQRDIIFELRRIAFDAESEPNNSSGSMEKRKSMYTRDYKKLGFINHVNPAMDFTQTPPGMLALDNMLYFAKHHQDAYIRIVLENSSREDKHECPFGRSSIELTKMLCEILKVGELPSETCNDFHPMFFTHDRSFEEFFCICIQLLNKTWKEMRATSEDFNKVMQVVKEQVMRALTTKPSSLDQFKSKLQNLSYTEILKIRQSERMNQEDFQSRPILELKEKIQPEILELIKQQRLNRLVEGTCFRKLNARRRQDKFWYCRLSPNHKVLHYGDLEESPQGEVPHDSLQDKLPVADIKAVVTGKDCPHMKEKGALKQNKEVLELAFSILYDSNCQLNFIAPDKHEYCIWTDGLNALLGKDMMSDLTRNDLDTLLSMEIKLRLLDLENIQIPDAPPPIPKEPSNYDFVYDCN
modifications: left off: 6His (TEV cleavable), end not stated, kept

What was measured:
[1] = tested on: SH3 domain of DOCK180 (SH3DOCK); assay: Pull-down of 6His-ELMO1 constructs on immobilized GST-SH3DOCK; assay type: binding, human; details: bacterially expressed 6His-ELMO1; 1 h at 4 °C; anti-polyHistidine western blot
Summary of the method: (§1)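 GST-tagged SH3 domains (Hck residues 77–141; human DOCK180 residues 9–69) and 6His-ELMO1 (wild type 1–727, 532–727 and 532–707) were made in E. coli BL21(DE3) (1 mM IPTG, LB, 3 h, 37 °C). ELMO1 was purified by Ni–NTA and gel filtration, GST fusions on glutathione resin. ELMO1 was incubated with resin-bound SH3 (1 mg/ml) for 1 h at 4 °C in pH 7.5 Hepes buffer. Beads were washed three times, eluted denaturing, and analysed by SDS–PAGE and anti-His immunoblot.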

[2] = tested on: CLIP-SH3Hck; assay: FRET of SNAP-ELMO1 constructs and CLIP-SH3Hck in HEK293T cells by flow cytometry; assay type: cell-based; details: HEK293T co-transfected with CLIP-SH3Hck; control CLIP-SH3Hck alone
[3] = target: SH3Hck; assay: Solid-phase enzyme immunoassay; assay type: binding; details: preliminary solid-phase enzyme immunoassay; data not shown
[4] = target: SH3 domain of Hck (SH3Hck) (Homo sapiens, UniProt P08631); assay: Pull-down of 6His-ELMO1 constructs on immobilized GST-SH3Hck; assay type: binding; details: bacterially expressed 6His-ELMO1; 1 h at 4 °C; anti-polyHistidine western blot
Summary of the method: as §1

Chain of SH3 domain of Hck (SH3Hck) (P08631 77-141): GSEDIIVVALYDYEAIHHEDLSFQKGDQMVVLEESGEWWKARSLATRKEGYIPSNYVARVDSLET

Molecule	pull-down by immobilized GST-SH3DOCK [1]	median FRET intensity compared to control cells [2]	dissociation rate of SH3Hck [3]	pull-down by immobilized GST-SH3Hck [4]
B1	efficiently pulled-down			
B2	efficiently pulled-down	significantly higher median FRET intensity compared to control cells	ten-micromolar range	specifically pulled-down
B3	successfully pulled-down			successfully pulled-down
